According to ChEMBL document CHEMBL1649165, “Activity profile in vitro of micafungin against Spanish clinical isolates of common and emerging species of yeasts and molds” (2009):
Values after ≈ are worked out from the molar mass of the structure shown.

Legend:
Type in all cases: functional
[1] = system: Alternaria alternata; experiment: Antimicrobial activity against Alternaria alternata by broth microdilution method
Method in brief: (§1)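 Clinical mould isolates, tested by broth microdilution using the AFST-EUCAST reference method for filamentous fungi. For echinocandins, the endpoint was the minimum effective concentration: the lowest drug concentration giving aberrant hyphal growth, read with an inverted microscope.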

[2] = system: Yarrowia lipolytica; experiment: Antimicrobial activity against Yarrowia lipolytica by broth microdilution method
[3] = system: Aspergillus sydowii; experiment: Antimicrobial activity against Aspergillus sydowii by broth microdilution method; method in brief: as §1
[4] = system: Aspergillus flavus; experiment: Antimicrobial activity against Aspergillus flavus by broth microdilution method; method in brief: as §1
[5] = system: Torulaspora delbrueckii; experiment: Antimicrobial activity against Candida coliculosa by broth microdilution method
Method in brief: (§2)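 Clinical isolates from human patients, tested by broth microdilution using the AFST-EUCAST reference procedure for fermentative yeasts. The MIC was read per that reference method.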

[6] = system: Acremonium sp.; experiment: Antimicrobial activity against Acremonium sp.by broth microdilution method; method in brief: as §1
[7] = system: Naganishia albida; experiment: Antimicrobial activity against Cryptococcus albidus by broth microdilution method
Method in brief: (§3)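 Clinical isolates of nonfermentative yeasts, tested by broth microdilution following EUCAST recommendations. The only change from that method was a minor modification to improve growth.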

[8] = system: Fusarium reticulatum; experiment: Antimicrobial activity against Fusarium reticulatum by broth microdilution method
Method in brief: (§4)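 Filamentous fungus clinical isolates tested by the AFST-EUCAST reference broth microdilution method for moulds. For echinocandins, the endpoint was the minimum effective concentration: the lowest drug concentration giving aberrant hyphal growth, read with an inverted microscope.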

[9] = system: Aspergillus sclerotiorum; experiment: Antimicrobial activity against Aspergillus sclerotiorum by broth microdilution method; method in brief: as §1
[10] = system: Lecythophora hoffmannii; experiment: Antimicrobial activity against Lecythophora hoffmannii by broth microdilution method; settings: Coniochaeta hoffmannii; method in brief: as §4
[11] = system: Trichosporon asahii; experiment: Antimicrobial activity against Trichosporon asahii by broth microdilution method
Method in brief: (§5)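 Nonfermentative yeast clinical isolates (Rhodotorula, Trichosporon) tested by broth microdilution. The EUCAST yeast recommendations were followed strictly, with one minor modification to improve growth. MIC was read as the endpoint.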

[12] = system: Aspergillus fumigatus; experiment: Antimicrobial activity against Aspergillus fumigatus by broth microdilution method; method in brief: as §1
[13] = system: [Candida] intermedia; experiment: Antimicrobial activity against Candida intermedia by broth microdilution method; settings: Sungouiella intermedia; method in brief: as §2
[14] = system: Trichosporon jirovecii; experiment: Antimicrobial activity against Trichosporon jirovecii by broth microdilution method; settings: Cutaneotrichosporon jirovecii; method in brief: as §5
[15] = system: Penicillium; experiment: Antimicrobial activity against Penicillium spp. by broth microdilution method; method in brief: as §4
[16] = system: Aspergillus ochraceus; experiment: Antimicrobial activity against Aspergillus ochraceus by broth microdilution method; method in brief: as §1
[17] = system: Candida albicans; experiment: Antimicrobial activity against Candida albicans by broth microdilution method; method in brief: as §2
[18] = system: Nakaseomyces glabratus; experiment: Antimicrobial activity against Candida glabrata by broth microdilution method; method in brief: as §2
[19] = system: Trichosporon domesticum; experiment: Antimicrobial activity against Trichosporon mycotoxinivorans by broth microdilution method; settings: Apiotrichum domesticum
Method in brief: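 Spanish human clinical isolates were tested as nonfermentative yeasts by broth microdilution. The method strictly followed the EUCAST recommendations, with a minor modification to improve growth, and the read-out was the MIC.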

[20] = system: Saccharomyces cerevisiae; experiment: Antimicrobial activity against Saccharomyces cerevisiae by broth microdilution method
[21] = system: Coprinellus domesticus; experiment: Antimicrobial activity against Hormographiella verticillata by broth microdilution method; method in brief: as §4
[22] = system: Pichia norvegensis; experiment: Antimicrobial activity against Candida norvegensis by broth microdilution method; method in brief: as §2
[23] = system: Trichosporon; experiment: Antimicrobial activity against Trichosporon spp. by broth microdilution method; method in brief: as §5
[24] = system: Paecilomyces lilacinus; experiment: Antimicrobial activity against Paecilomyces lilacinus by broth microdilution method; settings: Purpureocillium lilacinum; method in brief: as §4
[25] = system: Aspergillus terreus; experiment: Antimicrobial activity against Aspergillus terreus by broth microdilution method; method in brief: as §1
[26] = system: [Candida] inconspicua; experiment: Antimicrobial activity against Candida inconspicua by broth microdilution method; settings: Pichia inconspicua; method in brief: as §2
[27] = system: Fennellia nivea; experiment: Antimicrobial activity against Aspergillus niveus by broth microdilution method; method in brief: as §1
[28] = system: Fusarium proliferatum; experiment: Antimicrobial activity against Fusarium proliferatum by broth microdilution method; method in brief: as §1
[29] = system: Mucor; experiment: Antimicrobial activity against Mucor spp.by broth microdilution method; method in brief: as §4
[30] = system: Scedosporium apiospermum; experiment: Antimicrobial activity against Scedosporium apiospermum by broth microdilution method; method in brief: as §4
[31] = system: Trichosporon dermatis; experiment: Antimicrobial activity against Trichosporon dermatis by broth microdilution method; settings: Cutaneotrichosporon dermatis; method in brief: as §5
[32] = system: Candida tropicalis; experiment: Antimicrobial activity against Candida tropicalis by broth microdilution method; method in brief: as §2
[33] = system: Aspergillus; experiment: Antimicrobial activity against Aspergillus spp. by broth microdilution method; method in brief: as §1
[34] = system: Kluyveromyces marxianus; experiment: Antimicrobial activity against Candida kefyr by broth microdilution method; method in brief: as §2
[35] = system: Magnusiomyces capitatus; experiment: Antimicrobial activity against Dipodascus capitatus by broth microdilution method
[36] = system: Aspergillus niger; experiment: Antimicrobial activity against Aspergillus niger by broth microdilution method; method in brief: as §1
[37] = system: Diutina rugosa; experiment: Antimicrobial activity against Candida rugosa by broth microdilution method; method in brief: as §2
[38] = system: Paecilomyces variotii; experiment: Antimicrobial activity against Paecilomyces variotii by broth microdilution method; method in brief: as §4
[39] = system: [Candida] zeylanoides; experiment: Antimicrobial activity against Candida zeylanoides by broth microdilution method; settings: Dujonia zeylanoides; method in brief: as §2
[40] = system: Trichoderma; experiment: Antimicrobial activity against Trichoderma spp. by broth microdilution method; method in brief: as §4
[41] = system: Scytalidium hyalinum; experiment: Antimicrobial activity against Scytalidium hyalinum by broth microdilution method; settings: Neoscytalidium hyalinum; method in brief: as §4
[42] = system: Fusarium verticillioides; experiment: Antimicrobial activity against Fusarium verticillioides by broth microdilution method; method in brief: as §4
[43] = system: Papiliotrema laurentii; experiment: Antimicrobial activity against Cryptococcus laurentii by broth microdilution method; method in brief: as §3
[44] = system: Wickerhamomyces anomalus; experiment: Antimicrobial activity against Candida pelliculosa by broth microdilution method; settings: Hansenula anomala; method in brief: as §2

SMILES: CCC(C)n1ncn(-c2ccc(N3CCN(c4ccc(OCC5COC(Cn6cncn6)(c6ccc(Cl)cc6Cl)O5)cc4)CC3)cc2)c1=O (stereo not drawn) [ITRACONAZOLE]
- MIC50 [1]: 0.5 µg/mL (≈ 0.709 µM)
- MIC90 [1]: > 8 µg/mL
- MIC50 [2]: 0.5 µg/mL (≈ 0.709 µM)
- MIC90 [2]: > 8 µg/mL
- MIC50 [3]: 0.5 µg/mL (≈ 0.709 µM)
- MIC90 [3]: > 8 µg/mL
- MIC50 [4]: 0.25 µg/mL (≈ 0.354 µM)
- MIC90 [4]: 0.5 µg/mL (≈ 0.709 µM)
- MIC50 [5]: 0.12 µg/mL (≈ 0.17 µM)
- MIC90 [5]: > 8 µg/mL
- MIC50 [6]: > 8 µg/mL
- MIC90 [6]: > 8 µg/mL
- MIC50 [7]: 0.5 µg/mL (≈ 0.709 µM)
- MIC90 [7]: > 8 µg/mL
- MIC50 [8]: > 8 µg/mL
- MIC90 [8]: > 8 µg/mL
- MIC50 [9]: 0.5 µg/mL (≈ 0.709 µM)
- MIC90 [9]: > 8 µg/mL
- MIC50 [10]: 0.12 µg/mL (≈ 0.17 µM)
- MIC90 [10]: > 8 µg/mL
- MIC50 [11]: 0.5 µg/mL (≈ 0.709 µM)
- MIC90 [11]: > 8 µg/mL
- MIC50 [12]: 0.25 µg/mL (≈ 0.354 µM)
- MIC90 [12]: 0.5 µg/mL (≈ 0.709 µM)
- MIC50 [13]: 0.12 µg/mL (≈ 0.17 µM)
- MIC90 [13]: > 8 µg/mL
- MIC50 [14]: 0.5 µg/mL (≈ 0.709 µM)
- MIC90 [14]: > 8 µg/mL
- MIC50 [15]: 0.5 µg/mL (≈ 0.709 µM)
- MIC90 [15]: > 8 µg/mL
- MIC50 [16]: 0.5 µg/mL (≈ 0.709 µM)
- MIC90 [16]: > 8 µg/mL
- MIC50 [17]: 0.02 µg/mL (≈ 0.0283 µM)
- MIC90 [17]: 0.03 µg/mL (≈ 0.0425 µM)
- MIC50 [18]: 0.25 µg/mL (≈ 0.354 µM)
- MIC90 [18]: 1 µg/mL (≈ 1.42 µM)
- MIC50 [19]: 0.5 µg/mL (≈ 0.709 µM)
- MIC90 [19]: > 8 µg/mL
- MIC50 [20]: 0.5 µg/mL (≈ 0.709 µM)
- MIC90 [20]: 2 µg/mL (≈ 2.83 µM)
- MIC50 [21]: > 8 µg/mL
- MIC90 [21]: > 8 µg/mL
- MIC50 [22]: 0.12 µg/mL (≈ 0.17 µM)
- MIC90 [22]: > 8 µg/mL
- MIC50 [23]: 0.5 µg/mL (≈ 0.709 µM)
- MIC90 [23]: > 8 µg/mL
- MIC50 [24]: > 8 µg/mL
- MIC90 [24]: > 8 µg/mL
- MIC50 [25]: 0.25 µg/mL (≈ 0.354 µM)
- MIC90 [25]: 0.5 µg/mL (≈ 0.709 µM)
- MIC50 [26]: 0.12 µg/mL (≈ 0.17 µM)
- MIC90 [26]: > 8 µg/mL
- MIC50 [27]: 0.5 µg/mL (≈ 0.709 µM)
- MIC90 [27]: > 8 µg/mL
- MIC50 [28]: > 8 µg/mL
- MIC90 [28]: > 8 µg/mL
- MIC50 [29]: > 8 µg/mL
- MIC90 [29]: > 8 µg/mL
- MIC50 [30]: 1 µg/mL (≈ 1.42 µM)
- MIC90 [30]: > 8 µg/mL
- MIC50 [31]: 0.5 µg/mL (≈ 0.709 µM)
- MIC90 [31]: > 8 µg/mL
- MIC50 [32]: 0.02 µg/mL (≈ 0.0283 µM)
- MIC90 [32]: 0.06 µg/mL (≈ 0.085 µM)
- MIC50 [33]: 0.5 µg/mL (≈ 0.709 µM)
- MIC90 [33]: > 8 µg/mL
- MIC50 [34]: 0.02 µg/mL (≈ 0.0283 µM)
- MIC90 [34]: 0.06 µg/mL (≈ 0.085 µM)
- MIC50 [35]: 0.25 µg/mL (≈ 0.354 µM)
- MIC90 [35]: 0.5 µg/mL (≈ 0.709 µM)
- MIC50 [36]: 1 µg/mL (≈ 1.42 µM)
- MIC90 [36]: > 8 µg/mL
- MIC50 [37]: 0.12 µg/mL (≈ 0.17 µM)
- MIC90 [37]: > 8 µg/mL
- MIC50 [38]: 0.06 µg/mL (≈ 0.085 µM)
- MIC90 [38]: 0.25 µg/mL (≈ 0.354 µM)
- MIC50 [39]: 0.12 µg/mL (≈ 0.17 µM)
- MIC90 [39]: > 8 µg/mL
- MIC50 [40]: > 8 µg/mL
- MIC90 [40]: > 8 µg/mL
- MIC50 [41]: 0.12 µg/mL (≈ 0.17 µM)
- MIC90 [41]: > 8 µg/mL
- MIC50 [42]: > 8 µg/mL
- MIC90 [42]: > 8 µg/mL
- MIC50 [43]: 0.5 µg/mL (≈ 0.709 µM)
- MIC90 [43]: > 8 µg/mL
- MIC50 [44]: 0.12 µg/mL (≈ 0.17 µM)
- MIC90 [44]: > 8 µg/mL
